Assay results from different studies.
Each line is one published result; the experiments were not run side by side.
Target: Protein-tyrosine kinase 2-beta (PTK2B, Homo sapiens, UniProt Q14289)

Structure (SMILES)	effect on	mode	method	concentration	endpoint	result
CO[C@@H](C)c1c(Nc2ccc([C@H](N(C)C(=O)C3CCS(=O)(=O)CC3)C(F)(F)F)cc2)cnc2cc(Cl)nn12	cell-free assay		competition with immobilised ligand	1 µM	remaining binding	83%
CN1CC(Oc2cnc(C#N)cc2-c2ccn3nc(NC(=O)C4CC4)cc3c2)C1	enzyme activity	inhibitor		1 µM	inhibition	6%
Cc1[nH]c(/C=C2\C(=O)Nc3ccc(F)cc32)c(C)c1C(=O)N[C@H]1CCN(C(=O)N(C)C)C1	enzyme activity	inhibitor		1 µM	remaining activity	75%
CNC(=O)c1ccc(Nc2ncc(C(F)(F)F)c(NCc3nccnc3N(C)S(C)(=O)=O)n2)cc1	binding		competition with immobilised ligand	1 µM	remaining binding	8.3%
CCCOc1ccc(OC)c(F)c1C(=O)c1ccc(C(=O)N[C@@H]2CNC[C@H]2NC(=O)c2ccc3[nH]ncc3c2)cc1	enzyme activity	inhibitor		10 µM	remaining activity	77%
Cc1cc(NC(=O)c2cccc3cc(-c4cccc5[nH]nc(N)c45)ccc23)ccc1F	enzyme activity	inhibitor		0.1 µM	activity vs control	113%
COc1cc2nccc(Oc3ccc(NC(=O)c4c5n(n(-c6ccc(F)cc6)c4=O)CCCC5)cc3)c2cc1OC	enzyme activity	inhibitor		0.1 µM	inhibition	0%
CCCS(=O)(=O)Nc1ccc(F)c(C(=O)c2c[nH]c3ncc(-c4ccc(Cl)cc4)cc23)c1F	enzyme activity	inhibitor		1 µM	inhibition	< 10%
Cc1ccc(Nc2nccc(N(C)c3ccc4c(C)n(C)nc4c3)n2)cc1S(N)(=O)=O	enzyme activity	inhibitor		10 µM	inhibition	81%
CC(C)(C)c1nc2c(s1)c1nc(N)ncc1c1ccc(NS(=O)(=O)c3c(F)cccc3F)c(F)c12	enzyme activity	inhibitor	radiometric	1 µM	remaining activity	91%
O=C1Nc2ccc(Cl)cc2C1=Cc1cc(Cl)c(O)c(Cl)c1	cell-free assay			0.5 µM	remaining signal	96.7%
CCS(=O)(=O)c1cc2cc(C[C@](O)(CC(C)(C)c3ccc(F)cc3C(N)=O)C(F)(F)F)[nH]c2cn1	cell-free assay		competition with immobilised ligand	1 µM	remaining binding	100%
COc1cc2c(N3CCN(C(=O)Nc4ccc(OC(C)C)cc4)CC3)ncnc2cc1OCCCN1CCCCC1	cell-free assay			0.5 µM	remaining signal	99.3%
CCc1ccccc1C(=O)Nc1n[nH]c2c(C)c(F)c(C3C(C#N)=C(C)N(C)C(C)=C3C#N)cc12	cell-free assay		competition with immobilised ligand	1 µM	remaining binding	92%
CCN(CC)CCNC(=O)c1c(C)[nH]c(/C=C2\C(=O)Nc3ccc(F)cc32)c1C	enzyme activity	inhibitor		0.3 µM	inhibition	59%
O=C(Nc1ccc(Oc2ccc(F)cc2)cc1)N1CCc2ncccc2[C@H]1c1ccc(F)cc1	cell-free assay		competition with immobilised ligand	1 µM	remaining binding	89%
O=C(Nc1cnn(-c2csc(C(=O)NC3COC3)c2)c1)Nc1c(F)cccc1Cl	enzyme activity	inhibitor		5 µM	remaining activity	91%
Cc1noc([C@H]2C[C@@H](c3ccc(C(F)(F)F)cc3)CN(C(=O)N3CCS(=O)(=O)C3)C2)n1	cell-free assay		competition with immobilised ligand	1 µM	remaining binding	100%
Oc1cccc(-c2nc(N3CCOCC3)c3oc4ncccc4c3n2)c1	cell-free assay			0.5 µM	remaining signal	103%
